FGF22 binding: shifts melting point of recombinant human FGF22; Q9HCT0; recombinant FGF22 thermal shift, SYPRO orange fluorescence; percent of sucrose octasulfate shift, DMSO zero; activity (Tm shift, normalised), % at 9.99 µM; hit rate 1.5% among 340,000; AID 651658;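 active = mean Tm shift, scaled 0 neutral to 100 positive control, at about 1.3% or above, every replicate too, limit read from the data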
Target sequence (Q9HCT0 whole entry, looked up): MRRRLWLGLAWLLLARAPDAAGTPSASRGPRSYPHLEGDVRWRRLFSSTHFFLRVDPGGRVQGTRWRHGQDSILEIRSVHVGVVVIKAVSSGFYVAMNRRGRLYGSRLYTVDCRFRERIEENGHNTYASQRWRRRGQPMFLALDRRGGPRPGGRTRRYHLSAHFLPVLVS
ERAP1 HTS inh: ERAP1 (human) enzyme inhibition | recombinant ERAP1, Leu-AMC fluorescence, 60 min | hit rate 0.15% among 340,000 | inhibition, % at 10.7 µM | Q9NZ08;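 active = mean replicate inhibition of at least 30%, or all replicates individually reaching that 30% level; inactive = mean below 30% and not every replicate reaching it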;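 note: 0% = neutral control wells and 100% = L-leucinethiol positive control wells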
PGC1a acetyl inh: modulators of PGC1a acetylation | U2OS PGC1a acetylation, AlphaScreen anti-acetyl-lysine; with virally co-expressed GCN5 acetyltransferase | inhibition, % at 15.6 µM | hit rate 0.17% among 350,000 | AID 651687;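 active = every replicate shows inhibition of at least 40%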;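 note: 0% = neutral control wells and 100% = positive control wells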
SIRT5 inh: blocks human SIRT5 desuccinylation of peptide; Purified SirT5, succinyl-peptide AMC, trypsin-coupled fluorescence; Q9NXA8; hit rate 1.1% among 330,000; AID 652115; inhibition, % at 15 µM; in the data active = inhibition above about 15%
Target sequence (Q9NXA8 whole entry, looked up): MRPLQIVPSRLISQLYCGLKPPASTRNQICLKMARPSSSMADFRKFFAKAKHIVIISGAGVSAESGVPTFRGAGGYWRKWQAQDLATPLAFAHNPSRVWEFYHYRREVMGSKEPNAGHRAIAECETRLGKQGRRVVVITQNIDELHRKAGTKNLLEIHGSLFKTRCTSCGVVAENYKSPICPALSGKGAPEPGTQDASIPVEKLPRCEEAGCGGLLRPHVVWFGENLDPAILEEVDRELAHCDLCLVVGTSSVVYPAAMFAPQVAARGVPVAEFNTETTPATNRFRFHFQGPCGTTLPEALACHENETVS
FN deposit inh: fibronectin deposition inhibition. AH1F fibroblasts, Alexa488-fibronectin deposition fluorescence, overnight. inhibition, % at 12.6 µM. hit rate 0.086% among 350,000. AID 743247;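 active = mean inhibition across replicates of 30% or more, regardless of how many single replicates reach that level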;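 note: positive control wells lacked labelled fibronectin entirely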
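material = AH1F fibroblast monolayer depositing Alexa488-labelled fibronectin into matrix | amount = 10000 AH1F cells/well | buffer or medium = DMEM plus 2% serum, read in PBS | incubation = 1 h cell adhesion before compound, then overnight fibronectin incubation | detection = fluorescence at 485 nm excitation, 525 nm emission | evaluation = percent inhibition as loss of matrix-bound fibronectin fluorescence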
An asterisk follows results filed as active; ? = inconclusive; / = not tested or not shown; ! = a repeat was not active. Compounds with a hit are over-represented: about 2.2% of the library has one in this group of screens.

SMILES	FGF22 binding	ERAP1 HTS inh	PGC1a acetyl inh	SIRT5 inh	FN deposit inh
O=C(O)c1ccc(Nc2nc(-c3ccc([N+](=O)[O-])cc3)nc3ccccc23)cc1	0	-2	-2	24*	3
O=C(CN1CCC(c2nc3ccccc3s2)CC1)N1CCCCC1	42	-2	0	38*	7
Cc1ccc2c(c1)sc(=NC(=O)C1CC1)n2C	0	-3	-6	-6	-12
CCn1c(CSCc2ccccc2)n[nH]c1=S	0	3	14	37*	-2
Fc1ccc(C(CNC(=S)NC2CCCCC2)N2CCOCC2)cc1 (stereo not given)	43*	-3	/	-21	-7
COc1ccc(CC(CC(=O)O)C(=O)Nc2ccc(OC)cc2)cc1 (stereo not given)	/	/	-50	/	-5
COc1cccc(S(=O)(=O)N2CC[C@@H]3[C@H]2c2cc(C#Cc4cccnc4)ccc2N(C)[C@H]3CO)c1	0	/	3	0	14
CCOC(=O)C1CCN(C(=O)c2c(-c3ccccc3)noc2C)CC1	43*	0	/	-3	-3
COc1ccc(-n2nnnc2SCC(=O)c2ccc3c(c2)OCCO3)c(OC)c1	0	1	4	27*	/
COC(=O)CN1C(=O)N/C(=C/c2ccc(OC)cc2)C1=O	43*	4	/	0	/
COc1ccc(S(=O)(=O)Nc2ccc3c(c2)C(=O)N([C@@H](C)CO)C[C@@H](C)[C@H](CN(C)Cc2ccc(-c4ccccc4)cc2)O3)cc1	0	3	-1	21*	/
COc1cc(C(=O)N/C(=C\c2cn(S(=O)(=O)N(C)C)c3ccccc23)C(=O)NCCCO)cc(OC)c1OC	44*	-3	/	0	3
O=C(CN1CCN(C(c2ccccc2)c2ccccc2)CC1)Nc1ccc(N2CCOCC2)cc1	43*	1	/	-4	-7
O=C1C=CC2(C=C1)O[C@H](Cc1ccccc1)[C@@H](Cc1ccccc1)O2	0	-1	?	0	41*
CCS(=O)(=O)N1CCC2(CC1)CN(Cc1cccnc1)[C@@H](CO)c1c2c2ccc(OC)cc2n1C	0	3	-3	7	/
Cc1ccc2cc(CN(Cc3ccccc3)Cc3nnnn3C3CCCC3)c(=O)[nH]c2c1	0	9	/	-2	/
CCOC(=O)c1cnc2ccc(OCC)cc2c1NCCN1CCOCC1	0	0	-5	-2	/
CCN(c1ccccc1)S(=O)(=O)c1ccc(Cl)c(NC(=O)CN2C(=O)NC3(CCCC3)C2=O)c1	1	/	8	16*	1
O=C(Nc1ccc(Cl)cc1Cl)c1cc2ccccc2o1	0	-2	7	-1	-4
COc1ccc(CN(C)C[C@@H]2Oc3ccc(NC(=O)Nc4ccc(OC)cc4)cc3C(=O)N([C@@H](C)CO)C[C@H]2C)cc1	0	0	/	19*	/
CCC(=O)Nc1ccc2c(c1)C(=O)N(C)C[C@H](OC)[C@@H](C)CN(Cc1ccncc1)[C@H](C)CO2	0	/	9	-1	6
CC1=C(/C=C/C(C)=C/C=C/C(C)=C/CO)C(C)(C)CCC1	0	1	-4	26*	/
COc1ccc(Cl)cc1NC(=O)CCN1CCN(Cc2ccccc2)CC1	0	-1	/	22*	5
C[C@@H]1CN([C@@H](C)CO)C(=O)c2cc(NC(=O)Nc3ccc4c(c3)OCO4)ccc2O[C@@H]1CN(C)C(=O)Nc1ccc(C(F)(F)F)cc1	0	1	1	16*	9
O=C(Cn1nc(-c2ccccc2)ccc1=O)NCC1CCCO1 (stereo not given)	/	/	-4	/	-4
SMILES	FGF22 binding	ERAP1 HTS inh	PGC1a acetyl inh	SIRT5 inh	FN deposit inh
Clc1nccc(N2CCN(c3ccccc3Cl)CC2)n1	0	/	10	18*	2
CO[C@H]1CN(C)C(=O)c2ccc(NC(=O)c3cccc(F)c3)cc2OC[C@@H](C)N(CC2CC2)C[C@H]1C	0	-1	-22	-3	-9
Cc1ccc(-c2nnc(SCC(=O)NC3CCCC3)n2N)cc1	44*	3	14	/	-3
CC(C)(CO)NCC(O)Cn1cc(C=O)c2ccccc21 (stereo not given)	43*	0	8	1	-8
C[C@@H]1CCCCO[C@H](CN(C)Cc2ccc(Cl)c(Cl)c2)[C@H](C)CN([C@@H](C)CO)C(=O)c2cc(NS(=O)(=O)c3ccccc3)ccc2O1	1	-3	2	16*	/
C=CCNC(=O)[C@H]1[C@@H]2C(=O)O[C@@H](c3ccccc3)[C@@H](c3ccccc3)N2[C@@H](c2ccc(O)cc2)[C@]12C(=O)N(C(=O)OCCOC)c1ccc(C#Cc3ccc(OC)cc3)cc12	0	1	5	8	/
COc1ccc(S(=O)(=O)N(C)C[C@@H]2OCCCC[C@@H](C)Oc3ccc(NS(=O)(=O)c4ccc(Cl)cc4)cc3C(=O)N([C@H](C)CO)C[C@H]2C)cc1	/	/	/	/	2
O=C(NC[C@H]1CC[C@@H]2[C@@H](CN2S(=O)(=O)c2ccccc2)O1)NC1CCCCC1	/	-2	/	2	/
C[C@H](CO)N1C[C@H](C)[C@H](CN(C)S(=O)(=O)c2cn(C)cn2)Oc2ccc(NC(=O)Cc3cn(C)c4ccccc34)cc2C1=O	0	0	-2	-1	/
COc1ccc(S(=O)(=O)Nc2ccc3c(c2)C(=O)N([C@@H](C)CO)C[C@@H](C)[C@@H](CN(C)S(=O)(=O)c2ccc(F)cc2)OCCCC[C@H](C)O3)cc1	-1	1	13	16*	/
O=C(N/N=C/c1cccc(C(F)(F)F)c1)c1ccc(O)cc1	0	0	1	-2	/
O=C(C[C@H]1C[C@H]2c3cc(NC(=O)NC4CCCC4)ccc3O[C@H]2[C@@H](CO)O1)NCC1CC1	0	-2	4	-2	-9
Cc1ccc(/C=C2/SC(=Nc3ccc(F)cc3)NC2=O)s1	0	82*	4	1	-6
O=C(Cn1cc(COc2c(Br)cc(F)cc2Br)nn1)c1ccc(O)cc1	0	1	-16	-7	4
O=C(NCc1cc(C(F)(F)F)cc(C(F)(F)F)c1)C1CC(c2ccc(C(F)(F)F)cc2)=NO1 (stereo not given)	41*	8	/	-3	5
O=C(O)CCCN1C(=O)/C(=C\c2ccco2)SC1=S	0	6	-7	7	-4
COc1cc(OC)cc(C(=O)NCC2CCN(C(=O)C(=O)c3cc4ccccc4o3)CC2)c1	0	0	/	/	1
NC(=O)CC[C@H](NC(=O)c1ccc(F)cc1)C(=O)N1CCN(Cc2ccc3c(c2)OCO3)CC1	43*	0	-4	/	-2
O=C(C[C@H]1CC[C@H](NC(=O)Nc2cc(F)ccc2F)[C@@H](CO)O1)NCCCN1CCOCC1	0	2	7	-3	-2
CCOC(=O)N1CCN(C(=S)Nc2cc(S(=O)(=O)N3CCOCC3)ccc2Cl)CC1	45*	4	/	-8	-6
O=C(Nc1cc(S(=O)(=O)N2CCCCC2)ccc1O)c1ccccc1NS(=O)(=O)c1ccc(F)cc1	1.4*!	1	-10	6	-4
COc1cccc(C(=O)N/N=C2/SCC(=O)N2CCc2ccc(OC)c(OC)c2)c1	/	/	-12	/	-4
CCn1c(=O)cc(OCC(=O)NCCc2ccc(OC)c(OC)c2)c2ccccc21	0	5	/	20*	0

Assay outcomes (PubChem)
